Values joined by “and” are separate entries in the source; they are usually repeats but may differ in a detail not shown here. Equal entries are not always repeated.
Tested on: Fibroblast
Assay: Multiplex assay against human fibroblast
Assay type: toxicity, cell-based
Summary of the method: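 Live cells carried four stains from seeding: Hoechst33342, BioTracker Green Microtubule Cytoskeleton Dye, MitoTracker Red and Annexin V Alexa Fluor 680. They were imaged on a CQ1 microscope at 37°C and 5% CO2 after compound addition. Using CellPathfinder machine-learning gating, cells were split into Hoechst high-intensity objects or normal cells, normal cells into healthy, pyknosed or fragmented nuclei, and pyknosed cells into mitotic or apoptotic; tubulin, mitochondrial-mass and membrane-permeability phenotypes are per cents of healthy-nucleus cells.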

[1] = 12 h, 1 µM, compound concentration 1 uM
[2] = 12 h, 10 µM, compound concentration 10 uM
[3] = 24 h, 1 µM, compound concentration 1 uM
[4] = 24 h, 10 µM, compound concentration 10 uM
[5] = 48 h, 1 µM, compound concentration 1 uM
[6] = 48 h, 10 µM, compound concentration 10 uM

## COc1ccc(Cl)cc1[C@]1(F)C(=O)Nc2cc(C(F)(F)F)ccc21 [FLINDOKALNER]
[1]
  Population Apoptotic (%): 10.87% and 19.35%
  Population Fragmented Nuclei (%): 9.6% and 5.91%
  Population Healthy Nuclei (%): 64.41% and 80%
  Population Hoechst High Intensity Objects (%): 0%
  Population Membrane Permeable-Phenotype (%): 2.63% and 1.7%
  Population Mitochondria Different-Phenotype (%): 7.02% and 9.09%
  Population Mitotic Cells (%): 89.13% and 80.65%
  Population Normal (%): 100%
  Population Pyknosed Nuclei (%): 25.99% and 14.09%
  Population Tubulin-Different-Phenotype (%): 10.53% and 15.34%
  Total Cell Count: 177 and 220
[2]
  Population Apoptotic (%): 10.2% and 11.76%
  Population Fragmented Nuclei (%): 14.63% and 8.91%
  Population Healthy Nuclei (%): 55.49% and 74.26%
  Population Hoechst High Intensity Objects (%): 0%
  Population Membrane Permeable-Phenotype (%): 5.49% and 4.67%
  Population Mitochondria Different-Phenotype (%): 15.38% and 11.33%
  Population Mitotic Cells (%): 89.8% and 88.24%
  Population Normal (%): 100%
  Population Pyknosed Nuclei (%): 29.88% and 16.83%
  Population Tubulin-Different-Phenotype (%): 15.38% and 34.67%
  Total Cell Count: 164 and 202
[3]
  Population Apoptotic (%): 14.63% and 27.27%
  Population Fragmented Nuclei (%): 10.29% and 4.91%
  Population Healthy Nuclei (%): 69.61% and 85.27%
  Population Hoechst High Intensity Objects (%): 0%
  Population Membrane Permeable-Phenotype (%): 3.52% and 2.09%
  Population Mitochondria Different-Phenotype (%): 5.63% and 5.76%
  Population Mitotic Cells (%): 85.37% and 72.73%
  Population Normal (%): 100%
  Population Pyknosed Nuclei (%): 20.1% and 9.82%
  Population Tubulin-Different-Phenotype (%): 19.72% and 10.99%
  Total Cell Count: 204 and 224
[4]
  Population Apoptotic (%): 4.65% and 14.29%
  Population Fragmented Nuclei (%): 9.94% and 5.1%
  Population Healthy Nuclei (%): 64.91% and 84.18%
  Population Hoechst High Intensity Objects (%): 0%
  Population Membrane Permeable-Phenotype (%): 3.6% and 3.03%
  Population Mitochondria Different-Phenotype (%): 12.61% and 10.3%
  Population Mitotic Cells (%): 95.35% and 85.71%
  Population Normal (%): 100%
  Population Pyknosed Nuclei (%): 25.15% and 10.71%
  Population Tubulin-Different-Phenotype (%): 27.93% and 29.09%
  Total Cell Count: 171 and 196
[5]
  Population Apoptotic (%): 33.33% and 18.18%
  Population Fragmented Nuclei (%): 9.22% and 7.42%
  Population Healthy Nuclei (%): 83.87% and 87.77%
  Population Hoechst High Intensity Objects (%): 0%
  Population Membrane Permeable-Phenotype (%): 2.2% and 1%
  Population Mitotic Cells (%): 66.67% and 81.82%
  Population Normal (%): 100%
  Population Pyknosed Nuclei (%): 6.91% and 4.8%
  Population Tubulin-Different-Phenotype (%): 12.09% and 14.43%
  Total Cell Count: 217 and 229
[6]
  Population Apoptotic (%): 22.22% and 18.18%
  Population Healthy Nuclei (%): 74.18% and 91.26%
  Population Hoechst High Intensity Objects (%): 0%
  Population Membrane Permeable-Phenotype (%): 2.96% and 5.32%
  Population Mitochondria Different-Phenotype (%): 14.81% and 5.32%
  Population Mitotic Cells (%): 77.78% and 81.82%
  Population Normal (%): 100%
  Population Pyknosed Nuclei (%): 9.89% and 5.34%
  Population Tubulin-Different-Phenotype (%): 14.81% and 30.32%
  Total Cell Count: 182 and 206

## CCCOc1ccc2[nH]cc(C3=CCNCC3)c2n1.Cl
[1]
  Population Apoptotic (%): 42% and 48%
  Population Fragmented Nuclei (%): 13% and 25%
  Population Healthy Nuclei (%): 71% and 52%
  Population Hoechst High Intensity Objects (%): 2% and 0%
  Population Membrane Permeable-Phenotype (%): 0% and 8%
  Population Mitochondria Different-Phenotype (%): 6% and 2%
  Population Mitotic Cells (%): 57% and 51%
  Population Normal (%): 97% and 99%
  Population Pyknosed Nuclei (%): 15% and 21%
  Population Tubulin-Different-Phenotype (%): 27% and 47%
  Total Cell Count: 143 and 137
[2]
  Population Apoptotic (%): 70% and 40%
  Population Fragmented Nuclei (%): 16% and 31%
  Population Healthy Nuclei (%): 70% and 48%
  Population Hoechst High Intensity Objects (%): 4% and 2%
  Population Membrane Permeable-Phenotype (%): 0% and 1%
  Population Mitochondria Different-Phenotype (%): 12% and 10%
  Population Mitotic Cells (%): 29% and 60%
  Population Normal (%): 95% and 97%
  Population Pyknosed Nuclei (%): 13% and 20%
  Population Tubulin-Different-Phenotype (%): 41% and 59%
  Total Cell Count: 133 and 125
[3]
  Population Apoptotic (%): 57% and 38%
  Population Fragmented Nuclei (%): 14% and 28%
  Population Healthy Nuclei (%): 76% and 52%
  Population Hoechst High Intensity Objects (%): 2% and 0%
  Population Membrane Permeable-Phenotype (%): 0% and 5%
  Population Mitochondria Different-Phenotype (%): 6% and 5%
  Population Mitotic Cells (%): 42% and 61%
  Population Normal (%): 97% and 100%
  Population Pyknosed Nuclei (%): 9% and 18%
  Population Tubulin-Different-Phenotype (%): 20% and 40%
  Total Cell Count: 155 and 140
[4]
  Population Apoptotic (%): 61% and 50%
  Population Fragmented Nuclei (%): 23% and 20%
  Population Healthy Nuclei (%): 64% and 68%
  Population Hoechst High Intensity Objects (%): 1% and 2%
  Population Membrane Permeable-Phenotype (%): 0% and 4%
  Population Mitochondria Different-Phenotype (%): 12% and 8%
  Population Mitotic Cells (%): 38% and 50%
  Population Normal (%): 98% and 97%
  Population Pyknosed Nuclei (%): 11%
  Population Tubulin-Different-Phenotype (%): 36% and 61%
  Total Cell Count: 159 and 107
[5]
  Population Apoptotic (%): 69% and 64%
  Population Fragmented Nuclei (%): 17% and 36%
  Population Healthy Nuclei (%): 74% and 53%
  Population Hoechst High Intensity Objects (%): 2% and 4%
  Population Membrane Permeable-Phenotype (%): 0% and 5%
  Population Mitochondria Different-Phenotype (%): 5% and 2%
  Population Mitotic Cells (%): 30% and 35%
  Population Normal (%): 97% and 95%
  Population Pyknosed Nuclei (%): 8% and 9%
  Population Tubulin-Different-Phenotype (%): 23% and 40%
  Total Cell Count: 162 and 147
[6]
  Population Apoptotic (%): 73% and 60%
  Population Fragmented Nuclei (%): 21% and 32%
  Population Healthy Nuclei (%): 65% and 62%
  Population Hoechst High Intensity Objects (%): 2% and 5%
  Population Membrane Permeable-Phenotype (%): 0% and 4%
  Population Mitochondria Different-Phenotype (%): 9% and 13%
  Population Mitotic Cells (%): 26% and 40%
  Population Normal (%): 97% and 94%
  Population Pyknosed Nuclei (%): 13% and 4%
  Population Tubulin-Different-Phenotype (%): 45% and 44%
  Total Cell Count: 150 and 116

— ChEMBL document CHEMBL5724801, “EUbOPEN Chemogenomics Library - Multiplex” (2024)
